Inconclusive results are not listed.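 Rule for the calls, unless noted: active = cell viability at or below a set limit in both duplicate runs, the limit being the all-compound median minus 4 SD (cut at about 23% in these data, passing the limit was not always enough); inconclusive = no clear call, values can overlap the other calls; inactive = the rest.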
Key:
[1] = OD615 S. cerevisiae growth inhibition, permissive medium, pilot counter-assay, permissive growth control for S. cerevisiae lifespan shortening project (AID 705;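 active = growth inhibition above 25% in both replicates, a cutoff set 3 SD above the mean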); conditions: OD615, 24 h, at 10 µM, active compounds read high
Summary of the method: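 System – S. cerevisiae with engineered DeaD lifespan system · Buffer or medium – SC raffinose/galactose permissive medium · Schedule – cells pre-grown 4 h, then 24 h compound exposure, 30 °C humidified · Technique – culture turbidity as optical density at 615 nm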

[2] = Restrictive medium S. cerevisiae growth inhibition, OD615, pilot screen of yeast lifespan reduction project, restrictive growth control (AID 706;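 active = growth inhibition above a set limit, 3 SD over mean compound inhibition, in both replicates, cut at about 43% in these data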;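 note: modified DeaD lifespan yeast strain shifted to restrictive glucose medium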); conditions: OD615, 48 h, at 10 µM, active compounds read high
Summary of the method: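 Material: engineered S. cerevisiae DeaD strain / Medium: glucose-based CSMM-D restrictive medium / Compound: single dose of 10 µM compound final, 0.25% DMSO / Timing: 4 h pre-incubation, 48 h exposure at 30 °C / Technique: OD615 absorbance reading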

[3] = viability gain of MRP-1-high H69AR cells under doxorubicin, pilot screen, MRP-1 activator project, CellTiter-Glo, duplicate (AID 807;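 active = viability increase at or above a cutoff of the median across tested compounds plus 3 SD, cut at about 8.5% in these data, passing the limit was not always enough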;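 note: compound pretreatment 18-22 h then 72 h combined with doxorubicin; 0% = doxorubicin alone and 100% = vehicle without doxorubicin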); conditions: H69AR viability with doxorubicin, CellTiter-Glo luminescence; at 10 µM; active compounds read high
[4] = growth suppression of beta-catenin knockout HCT116, pilot screen, human colon tumor cells (AID 823); conditions: CellTiter-Glo, 60 h, at 10 µM, active compounds read low;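 note: 0% = wells killed by 20 µM Hyamine and 100% = untreated DMSO cell wells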
[5] = growth suppression of PTEN-deleted HCT116, pilot screen, cell-based, HCT116 clonal line, CellTiter-Glo (AID 824;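 active = viability at or below 27.92% in each of two runs, the all-compound median minus 4 SD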;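 note: 0% = 20 µM Hyamine control and 100% = vehicle cell control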); conditions: 60 h, at 10 µM, active compounds read low
[6] = inhibitors of the yeast RAM network, pilot screen, dse1pr::URA3 reporter, 5-FOA selection (AID 869;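 active = inhibition over a set limit, the all-compound mean plus 3 SD, in both replicate runs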;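 note: 0% = DMSO wells with no growth and 100% = 10 µM 1-NA-PP1 with full growth; RAM network block rescues cells from 5-FOA so hits raise OD615 growth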); conditions: S. cerevisiae dse1pr::URA3 5-FOA growth, OD615, 2 d; at 10 µM; active compounds read high; strain carries analog-sensitive mutant Cbk1 kinase
[7] = RAM signaling pathway blockade in yeast – S. cerevisiae, Pdr1DBD-CYC8 efflux-inhibited sensitized strain, primary screen (AID 1298;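 active = RAM network inhibition above 8.4% in each of two replicates, 3 SD over the compound average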;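 note: 0% = DMSO untreated cells without growth and 100% = 10 µM 1-NA-PP1 full growth; higher means more yeast growth rescued from 5-FOA killing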); conditions: S. cerevisiae cbk1-as DSE1-URA3 strain, 5-FOA growth OD615, 2 d; at 50 µM; active compounds read high

COC(=O)C1C2C=CC3(CN(C(C)C)C(=O)C13)O2 (stereo not drawn)
inactive: growth inhibition [1] -11.7% | growth inhibition [2] -17.2% | viability increase [3] -1.07% | viability [4] 106% | viability [5] 102% | inhibition [6] -0.215% | RAM network inhibition [7] 1.89%

CC(=O)Nc1ccc(S(=O)(=O)NCCc2cc3c(C)ccc(C)c3[nH]c2=O)cc1
inactive: growth inhibition [1] -10.1% | growth inhibition [2] -6.53% | viability increase [3] -0.47% | viability [4] 98.2% | viability [5] 94.2% | inhibition [6] 1.82% | RAM network inhibition [7] 1.05%

CCCCCn1c(CCNC(=O)c2cccs2)nc2ccccc21
inactive: growth inhibition [1] -9.44% | growth inhibition [2] -0.75% | viability increase [3] -2.25% | viability [4] 94.2% | viability [5] 86.4% | inhibition [6] 2.39% | RAM network inhibition [7] 0.13%

CCC(C)[C@@H](C(=O)Nc1ccc(OC)c(OC)c1)N1Cc2ccccc2C1=O (stereo partly drawn)
inactive: growth inhibition [1] -13.5% | growth inhibition [2] -13.6% | viability increase [3] -2.11% | viability [4] 91.8% | viability [5] 82.8% | inhibition [6] 2.65% | RAM network inhibition [7] 2.81%

O=C(NCc1ccccn1)C1CC(=O)N(C2CCCC2)C1 (stereo not drawn)
inactive: growth inhibition [1] -5.27% | growth inhibition [2] 4.21% | viability increase [3] 1.73% | viability [4] 103% | viability [5] 96.9% | inhibition [6] 1.5% | RAM network inhibition [7] 2.33%

CC(=O)N(CCCc1ccc(C(C)(C)C)cc1)CCCN(C)C
inactive: growth inhibition [1] -2.64% | growth inhibition [2] -12.6% | viability increase [3] -5.16% | viability [4] 70.6% | viability [5] 76.2% | inhibition [6] 0.59% | RAM network inhibition [7] 1.48%

CC(C)(Oc1ccc(-c2ccco2)cc1)C(=O)O
inactive: growth inhibition [1] -0.405% | growth inhibition [2] 0.705% | viability increase [3] -0.38% | viability [4] 97.8% | viability [5] 96.8% | inhibition [6] 0.31% | RAM network inhibition [7] 1.07%

CCOC(=O)N1CCN(C(=O)c2oc3ccc(S(=O)(=O)N4CCCCCC4)cc3c2C)CC1
inactive: growth inhibition [1] -9.38% | growth inhibition [2] -0.595% | viability increase [3] -4.29% | viability [4] 59.3% | viability [5] 71.1% | inhibition [6] -0.805% | RAM network inhibition [7] 1.63%

CCOc1ccc(N2CC(=O)SC2=S)cc1
inactive: growth inhibition [1] -6.07% | growth inhibition [2] -0.73% | viability increase [3] 1.09% | viability [4] 96.3% | viability [5] 95.9% | inhibition [6] 0.425% | RAM network inhibition [7] 7.05%

CC1CCN(C(=O)CSc2nnc(Cc3cccn3C)n2-c2ccc(F)cc2)CC1
inactive: growth inhibition [1] -5.51% | growth inhibition [2] 10.6% | viability increase [3] -0.49% | viability [4] 88.7% | viability [5] 92% | inhibition [6] 1.79% | RAM network inhibition [7] 2.35%

C=CCn1c(O)c(C2=c3ccccc3=NC2=O)s/c1=N/c1nccs1
inactive: growth inhibition [1] -9.64% | growth inhibition [2] -9.09% | viability increase [3] -7.95% | viability [4] 42.1% | viability [5] 36% | inhibition [6] 0.115% | RAM network inhibition [7] 5.25%

Cc1cc(C(=O)N2CCN(C(c3ccccc3)c3ccccc3)CC2)on1
inactive: growth inhibition [1] -11.2% | growth inhibition [2] -5.41% | viability increase [3] 0.42% | viability [4] 89.7% | viability [5] 76.7% | inhibition [6] 2.04% | RAM network inhibition [7] 3.7%

CCOC(=O)N1CCc2c(sc(NC(=O)c3ccc(S(=O)(=O)N4CCCC4)cc3)c2C#N)C1
inactive: growth inhibition [1] -3.65% | growth inhibition [2] -5.41% | viability increase [3] -1.2% | viability [4] 99.1% | viability [5] 85% | inhibition [6] 2.04% | RAM network inhibition [7] 5.32%

O=C(NC1CCCCC1)N1CCC(n2c(=O)[nH]c3ccccc32)CC1
inactive: growth inhibition [1] -8.88% | growth inhibition [2] -10.8% | viability increase [3] 1.07% | viability [4] 91.1% | viability [5] 89.6% | inhibition [6] 2.25% | RAM network inhibition [7] 5.7%

CCOC(=O)C(C)Sc1nnc(Cc2cc(=O)[nH]c(=O)[nH]2)n1-c1ccc(OCC)cc1 (stereo not drawn)
inactive: growth inhibition [1] 2.12% | growth inhibition [2] -6.84% | viability increase [3] -0.85% | viability [4] 109% | viability [5] 101% | inhibition [6] 0.75% | RAM network inhibition [7] 2.89%

COc1ccc(OC)c(C2CC(=O)N3CN(c4cccc(Cl)c4C)CSC3=C2C#N)c1 (stereo not drawn)
inactive: growth inhibition [1] 2.17% | growth inhibition [2] 13.8% | viability increase [3] -5.48% | viability [4] 74% | viability [5] 72.1% | inhibition [6] 1.87% | RAM network inhibition [7] 2.07%

CC(=O)N1CCc2cc(C(=O)CN3CCN(c4ccccc4F)CC3)ccc21
inactive: growth inhibition [1] -7.16% | growth inhibition [2] -7.33% | viability increase [3] -3.19% | viability [4] 93.7% | viability [5] 88% | inhibition [6] 2.17% | RAM network inhibition [7] 2.34%

CC(=O)c1cccc(NC(=O)CN(c2ccc(F)cc2)S(C)(=O)=O)c1
inactive: growth inhibition [1] -13% | growth inhibition [2] -15.2% | viability increase [3] -3.2% | viability [4] 98.2% | viability [5] 98.7% | inhibition [6] 0.845% | RAM network inhibition [7] 5.96%

O=C(Cn1cc2c(n1)CCCCC2)NC1CCCCCC1
inactive: growth inhibition [1] -9.25% | growth inhibition [2] -9.21% | viability increase [3] -3.6% | viability [4] 97.1% | viability [5] 89% | inhibition [6] 0.43% | RAM network inhibition [7] 0.21%

CC(=O)Nc1ccc(S(=O)(=O)N2CCN(c3cccc(C)c3C)CC2)cc1
inactive: growth inhibition [1] -2.38% | growth inhibition [2] -3.89% | viability increase [3] -6.76% | viability [4] 35.8% | viability [5] 34.5% | inhibition [6] 0.185% | RAM network inhibition [7] 0.9%

CCc1ccc2c(c1)C(NC(C)=O)C(=O)N2CC (stereo not drawn)
inactive: growth inhibition [1] -11.8% | growth inhibition [2] -3% | viability increase [3] -0.55% | viability [4] 78.5% | viability [5] 86% | inhibition [6] 0.73% | RAM network inhibition [7] 0.8%

COCCOC(=O)C1=C(C)NC(=O)NC1c1c(F)cccc1Cl (stereo not drawn)
inactive: growth inhibition [1] -7.95% | growth inhibition [2] -2.18% | viability increase [3] 0% | viability [4] 106% | viability [5] 95.8% | inhibition [6] 0.515% | RAM network inhibition [7] 0.88%

CC1(C)Cc2ccccc2-c2nc(NCCCO)n(-c3ccccc3)c(=O)c21
inactive: growth inhibition [1] -18.3% | growth inhibition [2] -18.9% | viability increase [3] -0.84% | viability [4] 97.7% | viability [5] 91.3% | inhibition [6] 1.07% | RAM network inhibition [7] 5.29%

O=C(Nc1nnc(CC(=O)N2CCCC2)s1)c1cnccn1
inactive: growth inhibition [1] -3.58% | growth inhibition [2] 4.7% | viability increase [3] -1.2% | viability [4] 104% | viability [5] 100% | inhibition [6] 1.66% | RAM network inhibition [7] -0.94%

Reference: PubChem BioAssay
